Measured values as given in publication PMC3110074 (ACS chemical neuroscience, 2011).
Read-outs that look alike come from different tables or passages of the source.

Experiments:
[1] = cited from earlier work
[2] = system: TH positive neurons in the SNpc; conditions: intraperitoneal injection; cited from earlier work
TYK2 = TYK2 (Homo sapiens, UniProt P29597); test: Ambit kinase panel screen, TYK2; assay type: binding; conditions: suggested from Ambit panel at 3 μM
[3] = Plasma protein binding, mouse; assay type: in vitro ADME
CYP P450 2A6 = CYP P450 2A6 (Homo sapiens, UniProt P11509); test: P450 inhibition 2A6; assay type: in vitro ADME; conditions: read-out: IC50 CYP450 2A6
[4] = system: p-c-jun in substantia nigra tissue lysate; test: ELISA for p-c-jun target modulation after MPTP; assay type: in vivo, C57BL/6J mice; conditions: MPTP-treated mice
Method in brief: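 Male C57BL/6J mice (11 weeks, 25–30 g) got the test compound orally 30 min before the first of repeated i.p. MPTP-HCl doses given at 2 h intervals, and were killed 7 h after the first MPTP dose. SN nuclear extracts were made with protease and phosphatase inhibitors and protein was measured by BCA. Phospho-c-jun Ser63 in 30 μg protein was read by ELISA in duplicate against a recombinant p-c-jun standard curve. Groups were compared by two-tailed unpaired t test.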

CYP P450 2D6 = CYP P450 2D6 (Homo sapiens, UniProt P10635); test: P450 inhibition 2D6; assay type: in vitro ADME; conditions: read-out: IC50 CYP450 2D6
[5] = molecular target: monoamine oxidase A (MAO-A) (Homo sapiens, UniProt P21397); test: MAO-A inhibition; assay type: biochemical; conditions: read-out: IC50 MAO-A
[6] = Plasma protein binding, human; assay type: in vitro ADME
CYP P450 2C8 = CYP P450 2C8 (Homo sapiens, UniProt P10632); test: P450 inhibition 2C8; assay type: in vitro ADME; conditions: read-out: IC50 CYP450 2C8
[7] = Plasma protein binding, monkey; assay type: in vitro ADME
CYP P450 2E1 = CYP P450 2E1 (Homo sapiens, UniProt P05181); test: P450 inhibition 2E1; assay type: in vitro ADME; conditions: read-out: IC50 CYP450 2E1
CYP P450 2C19 = CYP P450 2C19 (Homo sapiens, UniProt P33261); conditions: read-out: IC50 CYP450 2C19
Rat pharmacokinetics = assay type: in vivo, Sprague-Dawley rats; conditions: rats
Method in brief: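 Sprague-Dawley rats (n = 3) were dosed 1 mg/kg i.v. or 2 mg/kg by oral gavage. Blood was drawn into EDTA at 5, 15 and 30 min and at 1, 2, 4, 6 and 8 h. Plasma proteins were precipitated with acetonitrile and the test compound quantified by LC-MS/MS. Noncompartmental analysis gave CL, oral bioavailability, Cmax, AUC, t1/2 and Vd.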

KIT V559D = KIT V559D (Homo sapiens, UniProt P10721, V559D); test: Ambit kinase panel screen, KIT V559D; assay type: binding; conditions: suggested from Ambit panel at 3 μM
PDGFR-β = PDGFR-β (Homo sapiens, UniProt P09619); test: Ambit kinase panel screen, PDGFR-β; assay type: binding; conditions: suggested from Ambit panel at 3 μM
[8] = system: striatal catecholamine levels; test: Striatal dopamine, DOPAC and HVA levels after MPTP; assay type: in vivo, C57BL/6J mice; conditions: MPTP-treated mice, 30 mg/kg, 7 days
[9] = Microsomal stability, mouse; assay type: in vitro ADME; conditions: mouse liver microsomes
347 kinases = test: Ambit kinase panel screen; assay type: binding; conditions: 3 μM
[10] = system: p-c-jun in TH-positive neurons of the SNpc; test: Immunohistochemistry for TH and p-c-jun after MPTP; assay type: in vivo, C57BL/6J mice; conditions: single oral dose 30 mg/kg, seven hr
Method in brief: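 The test compound was given orally 30 min before repeated i.p. MPTP-HCl (2 h intervals) to male C57BL/6J mice, which were killed 7 h after the first MPTP dose; three mice per group. 16 μm SN sections (bregma −3.0) were incubated overnight at 4 °C with sheep anti-TH (1:50) and rabbit anti-p-c-jun Ser73 (1:100), then 2 h with Alexa 594/488 secondaries (1:500). DAPI was used for normalisation. TH+ neurons with nuclear p-c-jun were counted.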

[11] = Mouse brain penetration time course; assay type: in vivo, C57Bl6 mice; conditions: mice, single oral dose 30 mg/kg
CYP P450 3A4 = CYP P450 3A4 (Homo sapiens, UniProt P08684); conditions: read-out: IC50 CYP450 3A4
P-glycoprotein (PGP) = P-glycoprotein (PGP) (Homo sapiens, UniProt P08183); test: P-glycoprotein substrate assessment; assay type: in vitro ADME
[12] = molecular target: Leucine Rich repeat Kinase 2 (LRRK2) (Homo sapiens, UniProt Q5S007); test: LRRK2 inhibition; assay type: biochemical; conditions: up to 10 μM
CYP P450 2B6 = CYP P450 2B6 (Homo sapiens, UniProt P20813); test: P450 inhibition 2B6; assay type: in vitro ADME; conditions: read-out: IC50 CYP450 2B6
[13] = molecular target: monoamine oxidase B (MAO-B) (Homo sapiens, UniProt P27338); test: MAO-B inhibition; assay type: biochemical; conditions: read-out: IC50 MAO-B
[14] = system: primary mesencephalic dopaminergic neurons exposed to MPP+; assay type: cell-based, Sprague Dawley rat; conditions: for neuroprotective effect (TH-positive neurons): 10 μM MPP+ for 48 hr
Method in brief: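 Ventral mesencephalon from E14 Sprague-Dawley rat embryos was trypsinised (0.25%, 5 min, 37 °C) and triturated. Cells were plated at 200 000/well on poly-D-lysine/laminin in DMEM/10% HIFBS, then switched after 2 h to SATO selection medium for 5 days with daily changes. Test compound (10–1000 nM) was added 15 min before 10 μM MPP+, with 48 h at 37 °C/5% CO2. Cells were fixed in 4% PFA and TH+ neurons counted blinded. Four wells per concentration, three biological replicates; one-way ANOVA.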

[15] = Plasma protein binding, rat; assay type: in vitro ADME
CYP P450 2C9 = CYP P450 2C9 (Homo sapiens, UniProt P11712); conditions: read-out: IC50 CYP450 2C9
[16] = system: c-jun phosphorylation in ventral midbrain; test: Western blot for phospho-c-jun after MPTP; assay type: in vivo, C57BL/6J mice; conditions: MPTP-treated mice, 20 mg/kg oral
Method in brief: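 Mice received the test compound orally 30 min before the first i.p. MPTP-HCl dose and were killed 7 h after that dose; two saline, three MPTP and two MPTP+compound mice. Ventral midbrain was dissected and lysed, and 30 μg nuclear-fraction protein was immunoblotted for phospho-c-jun.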

G2019S LRRK2 = G2019S LRRK2 (Homo sapiens, UniProt Q5S007, G2019S); test: G2019S LRRK2 inhibition; assay type: biochemical; conditions: up to 10 μM
[17] = Microsomal stability, human; assay type: in vitro ADME; conditions: human liver microsomes
KIT = KIT (Homo sapiens, UniProt P10721); test: Ambit kinase panel screen, KIT; assay type: binding; conditions: suggested from Ambit panel at 3 μM
CYP P450 1A2 = CYP P450 1A2 (Homo sapiens, UniProt P05177); test: P450 inhibition 1A2; assay type: in vitro ADME; conditions: read-out: IC50 CYP450 1A2
[18] = Microsomal stability, rat; assay type: in vitro ADME; conditions: rat liver microsomes
[19] = cited from earlier work; remark: listed apart in the source

Sequence of PDGFR-β (P09619 33-1106): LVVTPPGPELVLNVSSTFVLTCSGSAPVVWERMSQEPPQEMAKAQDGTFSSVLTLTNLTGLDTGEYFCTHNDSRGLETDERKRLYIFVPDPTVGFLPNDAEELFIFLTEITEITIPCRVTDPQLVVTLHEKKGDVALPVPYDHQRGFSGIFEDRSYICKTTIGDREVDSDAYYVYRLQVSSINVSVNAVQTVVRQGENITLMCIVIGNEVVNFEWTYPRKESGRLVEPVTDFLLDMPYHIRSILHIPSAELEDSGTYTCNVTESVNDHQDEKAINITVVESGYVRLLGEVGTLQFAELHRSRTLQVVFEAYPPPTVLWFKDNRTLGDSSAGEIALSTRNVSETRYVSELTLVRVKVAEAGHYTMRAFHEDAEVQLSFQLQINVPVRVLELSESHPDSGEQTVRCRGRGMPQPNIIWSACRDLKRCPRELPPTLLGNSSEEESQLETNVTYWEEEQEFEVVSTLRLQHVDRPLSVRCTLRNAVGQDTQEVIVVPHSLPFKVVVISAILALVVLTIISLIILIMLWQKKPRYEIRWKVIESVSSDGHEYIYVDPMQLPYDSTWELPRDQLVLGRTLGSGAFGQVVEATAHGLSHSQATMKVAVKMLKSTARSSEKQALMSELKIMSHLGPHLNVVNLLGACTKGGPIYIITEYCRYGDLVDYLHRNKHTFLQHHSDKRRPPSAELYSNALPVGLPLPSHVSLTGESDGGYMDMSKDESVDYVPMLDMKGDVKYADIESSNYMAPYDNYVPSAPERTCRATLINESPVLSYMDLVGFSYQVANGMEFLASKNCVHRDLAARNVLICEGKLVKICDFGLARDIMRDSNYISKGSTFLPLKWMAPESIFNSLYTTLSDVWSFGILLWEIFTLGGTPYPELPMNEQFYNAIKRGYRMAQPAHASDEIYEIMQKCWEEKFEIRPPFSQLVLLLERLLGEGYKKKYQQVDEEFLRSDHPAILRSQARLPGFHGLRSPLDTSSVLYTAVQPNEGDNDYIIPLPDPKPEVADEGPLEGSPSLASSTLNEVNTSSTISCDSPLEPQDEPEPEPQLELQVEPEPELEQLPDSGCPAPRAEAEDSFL
Sequence of CYP P450 2A6 (P11509 whole entry): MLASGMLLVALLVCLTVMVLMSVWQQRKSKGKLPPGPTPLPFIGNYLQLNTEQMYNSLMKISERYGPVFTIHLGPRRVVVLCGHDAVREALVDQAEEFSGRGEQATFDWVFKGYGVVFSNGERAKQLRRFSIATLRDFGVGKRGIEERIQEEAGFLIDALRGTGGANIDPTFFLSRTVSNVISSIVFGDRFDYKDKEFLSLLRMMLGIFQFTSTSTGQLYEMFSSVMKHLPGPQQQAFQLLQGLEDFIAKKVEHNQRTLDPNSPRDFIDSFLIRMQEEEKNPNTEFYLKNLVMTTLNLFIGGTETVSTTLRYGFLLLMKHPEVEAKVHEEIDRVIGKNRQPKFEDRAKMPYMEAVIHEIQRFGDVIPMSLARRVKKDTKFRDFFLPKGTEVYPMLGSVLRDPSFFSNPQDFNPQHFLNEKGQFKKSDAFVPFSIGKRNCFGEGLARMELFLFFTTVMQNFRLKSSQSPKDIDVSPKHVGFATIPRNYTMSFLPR
Sequence of monoamine oxidase A (MAO-A) (P21397 whole entry, species assumed): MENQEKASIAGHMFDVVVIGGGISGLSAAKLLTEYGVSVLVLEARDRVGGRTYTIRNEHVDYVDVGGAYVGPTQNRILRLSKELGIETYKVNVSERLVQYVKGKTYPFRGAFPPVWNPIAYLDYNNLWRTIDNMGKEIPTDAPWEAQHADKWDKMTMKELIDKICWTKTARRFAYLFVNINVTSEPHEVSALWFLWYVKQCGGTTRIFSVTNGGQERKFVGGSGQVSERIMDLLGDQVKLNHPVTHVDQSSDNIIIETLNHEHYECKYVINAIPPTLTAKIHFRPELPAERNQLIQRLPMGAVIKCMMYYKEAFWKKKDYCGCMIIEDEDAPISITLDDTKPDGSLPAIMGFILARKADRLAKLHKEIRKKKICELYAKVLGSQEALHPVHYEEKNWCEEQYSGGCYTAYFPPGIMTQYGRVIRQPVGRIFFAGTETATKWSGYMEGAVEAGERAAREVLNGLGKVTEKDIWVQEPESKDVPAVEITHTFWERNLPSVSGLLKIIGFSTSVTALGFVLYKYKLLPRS
Sequence of CYP P450 3A4 (P08684 whole entry): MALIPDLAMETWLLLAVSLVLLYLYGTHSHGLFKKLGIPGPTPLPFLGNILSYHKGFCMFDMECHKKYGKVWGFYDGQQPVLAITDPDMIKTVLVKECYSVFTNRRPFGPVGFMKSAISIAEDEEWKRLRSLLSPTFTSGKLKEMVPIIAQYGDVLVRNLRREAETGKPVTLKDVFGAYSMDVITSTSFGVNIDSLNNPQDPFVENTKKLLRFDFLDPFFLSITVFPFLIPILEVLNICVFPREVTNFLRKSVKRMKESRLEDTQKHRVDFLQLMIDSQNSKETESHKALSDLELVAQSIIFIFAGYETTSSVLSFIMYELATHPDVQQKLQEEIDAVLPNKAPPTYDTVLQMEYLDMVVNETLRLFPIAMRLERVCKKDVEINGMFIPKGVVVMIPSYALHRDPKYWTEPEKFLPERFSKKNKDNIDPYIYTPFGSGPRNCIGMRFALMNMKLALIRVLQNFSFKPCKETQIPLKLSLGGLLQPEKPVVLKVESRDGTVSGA
Sequence of CYP P450 2C9 (P11712 whole entry): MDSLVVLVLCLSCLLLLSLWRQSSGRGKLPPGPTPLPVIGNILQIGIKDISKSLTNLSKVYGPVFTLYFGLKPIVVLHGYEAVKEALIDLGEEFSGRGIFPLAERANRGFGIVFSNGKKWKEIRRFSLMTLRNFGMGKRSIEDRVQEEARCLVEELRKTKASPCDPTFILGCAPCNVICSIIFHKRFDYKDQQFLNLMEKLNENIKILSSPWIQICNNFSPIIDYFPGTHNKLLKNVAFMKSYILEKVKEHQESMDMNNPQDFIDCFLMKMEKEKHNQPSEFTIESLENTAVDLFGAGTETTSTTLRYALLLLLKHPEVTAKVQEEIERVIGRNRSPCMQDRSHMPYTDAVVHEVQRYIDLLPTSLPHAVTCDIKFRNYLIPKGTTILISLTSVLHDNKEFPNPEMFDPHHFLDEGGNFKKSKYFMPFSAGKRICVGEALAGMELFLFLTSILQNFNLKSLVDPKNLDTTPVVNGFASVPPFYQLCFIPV
Sequence of CYP P450 2C8 (P10632 whole entry): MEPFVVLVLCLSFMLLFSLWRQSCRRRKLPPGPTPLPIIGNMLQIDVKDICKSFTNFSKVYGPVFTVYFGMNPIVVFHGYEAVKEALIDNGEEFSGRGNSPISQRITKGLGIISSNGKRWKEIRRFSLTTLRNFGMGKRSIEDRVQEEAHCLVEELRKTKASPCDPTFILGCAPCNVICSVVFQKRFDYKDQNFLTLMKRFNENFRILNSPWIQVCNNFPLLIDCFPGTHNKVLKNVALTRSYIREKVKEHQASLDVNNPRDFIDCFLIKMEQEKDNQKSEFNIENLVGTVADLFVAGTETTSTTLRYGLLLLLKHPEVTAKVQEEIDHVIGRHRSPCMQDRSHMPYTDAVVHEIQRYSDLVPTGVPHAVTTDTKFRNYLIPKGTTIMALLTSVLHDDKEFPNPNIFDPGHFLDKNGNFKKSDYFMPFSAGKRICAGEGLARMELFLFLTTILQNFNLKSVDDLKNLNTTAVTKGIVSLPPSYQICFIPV
Sequence of CYP P450 1A2 (P05177 whole entry): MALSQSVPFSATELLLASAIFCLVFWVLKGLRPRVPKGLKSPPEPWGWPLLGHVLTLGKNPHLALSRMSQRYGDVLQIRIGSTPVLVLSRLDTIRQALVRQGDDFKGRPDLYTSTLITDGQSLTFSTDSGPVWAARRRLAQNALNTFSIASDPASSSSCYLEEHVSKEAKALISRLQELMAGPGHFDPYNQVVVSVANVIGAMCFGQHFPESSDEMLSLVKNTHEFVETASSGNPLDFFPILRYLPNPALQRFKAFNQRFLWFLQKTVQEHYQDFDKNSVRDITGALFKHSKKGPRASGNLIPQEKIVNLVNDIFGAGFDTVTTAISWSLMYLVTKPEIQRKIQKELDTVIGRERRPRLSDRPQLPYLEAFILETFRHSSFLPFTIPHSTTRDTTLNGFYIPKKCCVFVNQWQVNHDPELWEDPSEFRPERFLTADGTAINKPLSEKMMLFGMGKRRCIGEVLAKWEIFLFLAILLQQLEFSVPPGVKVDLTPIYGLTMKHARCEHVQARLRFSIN
Sequence of monoamine oxidase B (MAO-B) (P27338 whole entry, species assumed): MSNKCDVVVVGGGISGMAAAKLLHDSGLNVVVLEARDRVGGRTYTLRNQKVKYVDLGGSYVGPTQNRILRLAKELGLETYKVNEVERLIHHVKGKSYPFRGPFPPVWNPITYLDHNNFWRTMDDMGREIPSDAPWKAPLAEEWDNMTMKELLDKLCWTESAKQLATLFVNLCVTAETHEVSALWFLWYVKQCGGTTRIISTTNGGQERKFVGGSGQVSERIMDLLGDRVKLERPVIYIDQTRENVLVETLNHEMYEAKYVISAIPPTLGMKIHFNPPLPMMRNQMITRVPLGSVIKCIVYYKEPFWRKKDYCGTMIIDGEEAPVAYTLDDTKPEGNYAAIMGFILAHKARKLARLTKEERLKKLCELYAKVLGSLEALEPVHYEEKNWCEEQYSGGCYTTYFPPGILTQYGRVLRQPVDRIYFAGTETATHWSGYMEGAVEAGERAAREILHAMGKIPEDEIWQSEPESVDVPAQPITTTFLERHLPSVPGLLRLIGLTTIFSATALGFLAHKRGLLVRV

In the case of `N[C@@H](Cc1ccc(O)c(O)c1)C(=O)O` [L-DOPA, levodopa], the initial response rates [1] is given as ~90%.

For `Oc1c2ccccc2c2c3c(cccc13)N=N2` [SP600125], the “protection in the chronic MPTP mouse model” value [2] is given as “protective”.

For `Cc1ccc(-c2ncn(-c3ccc(Nc4nccc(-c5cccc(N6CCOCC6)c5)n4)cc3)n2)cn1` [SR-3306], the Kd (TYK2) was < 1 µM, the plasma protein binding [3] was 86% and the IC50 (CYP P450 2A6) was > 50 µM. For the same molecule, the “p-c-jun levels in the ventral midbrain by ELISA” value (“p-c-jun levels” below) ([4]; 10 mg/kg oral) was “no effect”, the “p-c-jun levels” value ([4]; 20 mg/kg oral, p< 0.01) was “statistically significant reduction” and the “p-c-jun levels” value ([4]; 30 mg/kg oral, p < 0.001) was “statistically significant reduction”. The IC50 (CYP P450 2D6) was > 50 µM, the IC50 [5] was > 50 µM and the plasma protein binding [6] was 88%. For the same molecule, the IC50 (CYP P450 2C8) was > 50 µM, the plasma protein binding [7] was 96% and the IC50 (CYP P450 2E1) was > 50 µM. For the same molecule, the IC50 (CYP P450 2C19) was > 50 µM, the clearance rate (Rat pharmacokinetics; 1 mg/kg i.v.) was 14 mL/min/kg and the “oral bioavailability (%F)” value (Rat pharmacokinetics; 2 mg/kg p.o. vs 1 mg/kg i.v.) was 31%. For the same molecule, the Kd (KIT V559D) was < 1 µM, the Kd (PDGFR-β) was < 1 µM and the “protection of striatal DOPAC levels” value [8] was “some protection”. The “protection of striatal dopamine levels” value [8] was “not able to demonstrate protection”, the “protection of striatal homovanillic acid (HVA) levels” value [8] was “not able to demonstrate protection” and the microsomal stability [9] was 26 min. The “number of kinases with any hit” value (347 kinases) was 35 out of the 347, the “number of p-c-jun positive cells compared to MPTP treated mice” value [10] was “dramatic decrease (four-fold)” and the brain concentration ([11]; 4 hr) was 3000 nM. For the same molecule, the “brain concentration above the >90% neuroprotective concentration” value ([11]; 8 hr) was 7 fold, the brain concentration ([11]; 24 hr) was 230 nM and the IC50 (CYP P450 3A4) was > 50 µM. For the same molecule, the “P-glycoprotein (PGP) substrate” value (P-glycoprotein (PGP)) was “not a P-glycoprotein (PGP) substrate”, the “inhibition of LRRK2” value [12] was “not inhibited” and the IC50 (CYP P450 2B6) was > 50 µM. The IC50 [13] was > 50 µM, the “neuroprotective effect (TH-positive neurons)” value ([14]; 300 nM) was “greater than 90%” and the “effect on number of TH-positive neurons, compound alone” value ([14]; 1000 nM in the absence of MPP+) was “no effect compared to control”. The “neuroprotective effect (TH-positive neurons)” value ([14]; 1000 nM) was “greater than 90%”, the plasma protein binding [15] was 97% and the IC50 (CYP P450 2C9) was > 50 µM. For the same molecule, the “phospho-c-jun signal by Western blot” value [16] was “decrease in the phospho-c-jun signal”, the “inhibition of G2019S LRRK2” value (G2019S LRRK2) was “not inhibited” and the microsomal stability [17] was 28 min. The Kd (KIT) was < 1 µM, the IC50 (CYP P450 1A2) was > 50 µM and the microsomal stability [18] was 30 min.

For `C#CCN[C@@H]1CCc2ccccc21` [rasagiline], the neuroprotective disease-modifying effects ([19]; 1 mg) is given as “possible disease-modifying effects” and the neuroprotective disease-modifying effects ([19]; 2 mg dose, 1176 subjects) is given as “failed to show neuroprotective disease-modifying effects”.
